pEC50: −log10 of the molar value. Active and inactive are the calls of the source. No cut-off for these calls is given here.
Tests used:
[1] = Selectivity index, ratio of CC50 for HFF to EC50 for […] infected in HFF
Human betaherpesvirus 5 [2] = test: Antiviral activity against human cytomegalovirus AD169 infected in HFF after 8 to 10 days by plaque reduction assay; assay type: functional, organism-based; details: Human betaherpesvirus 5, AD169
How it was run: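 Plaque reduction on confluent HFF monolayers in triplicate wells: 1 h adsorption, then six serial compound dilutions (top 100 μM) in MEM with 2% FBS, no immunoglobulin. Incubation was 8 days for HCMV and 10 days for VZV. Plaques were stained with 0.017% neutral red in PBS and counted microscopically. EC50 was interpolated at 50% plaque reduction.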

[3] = Selectivity index, ratio of CC50 for human Akata cells to EC50 for Epstein-Barr virus infected in human Akata cells; assay type: toxicity, cell-based; details: read-out: Ratio CC50/EC50
Human alphaherpesvirus 2 [4] = test: Antiviral activity against HSV2 infected in BALB/c mouse assessed mean time to virus-induced death at 10 mg/kg, po BID administered 24 hrs post infection; assay type: functional
Human alphaherpesvirus 2 [5] = test: Antiviral activity against HSV2 infected in BALB/c mouse assessed as virus-induced mortality rate at 10 mg/kg, po BID administered 24 hrs post infection; assay type: functional
Human alphaherpesvirus 2 [6] = test: Antiviral activity against HSV2 harboring frameshift mutation in TK infected in HFF after 3 days by plaque reduction assay; assay type: functional, organism-based; details: Human alphaherpesvirus 2, 72 h
How it was run: (§1)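 Confluent HFF monolayers (passage <10) were infected in triplicate wells at 20–30 plaques per well, with 1 h adsorption and rocking every 15 min. Six serial dilutions (top 100 μM) were made in MEM with 2% FBS and pooled human immunoglobulin. Cells were incubated 3 days and stained with crystal violet. Plaques were counted, and EC50 was interpolated from plaque reduction.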

Human alphaherpesvirus 2 [7] = test: Antiviral activity against HSV2 MS infected in HFF after 3 days by plaque reduction assay; assay type: functional, organism-based; details: Human alphaherpesvirus 2, MS, 72 h
How it was run: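 Confluent primary HFF monolayers (passage <10), triplicate wells, virus dosed at 20–30 plaques/well. Adsorption was 1 h with rocking every 15 min. Six serial dilutions, top 100 μM, were made in MEM with 2% FBS plus pooled human immunoglobulin. After 3 days, wells were stained with 0.1% crystal violet in 20% methanol and plaques counted microscopically. EC50 was interpolated.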

Human betaherpesvirus 5 [8] = test: Antiviral activity against human cytomegalovirus RC314 harboring UL97 K355M mutant gene infected in HFF after 8 to 10 days by plaque reduction assay; assay type: functional, organism-based; details: Human betaherpesvirus 5, RC314
How it was run: (§2)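 Plaque reduction in confluent HFF with six serial dilutions (top 100 μM) and no immunoglobulin added. Virus was adsorbed 1 h on triplicate wells. Cells were incubated 8 days, stained with 0.017% neutral red in PBS, and plaques counted. EC50 is the concentration reducing plaque number by 50%.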

Human betaherpesvirus 5 [9] = test: Antiviral activity against human cytomegalovirus 759D100 harboring deletion mutation in UL97 gene and UL54 A987G mutant gene infected in HFF after 8 to 10 days by plaque reduction assay; assay type: functional, organism-based; details: Human betaherpesvirus 5, 759D100; how it was run: as §2
[10] = Selectivity index, ratio of CC50 for HFF to EC50 for VZV Ellan infected in HFF
Human alphaherpesvirus 2 [11] = test: Antiviral activity against HSV2 infected in BALB/c mouse assessed mean time to virus-induced death at 30 mg/kg, po BID administered 72 hrs post infection; assay type: functional
Human alphaherpesvirus 2 [12] = test: Antiviral activity against HSV2 MS infected in HFF assessed as inhibition of viral DNA synthesis-associated incorporation in DNA by immunofluorescence assay; assay type: functional, organism-based
How it was run: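 HFF on coverslips were infected with HSV-2 MS or the resistant isolate (MOI 0.2 PFU/cell) for 48 h. Cells were pulsed with BrdUrd or 10 μM test compound for 30 min before fixation. Incorporation was detected with a cross-reacting anti-BrdUrd monoclonal antibody, infected cells with anti-155-kDa nucleocapsid antibody, and nuclei with DAPI.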

Human alphaherpesvirus 2 [13] = test: Antiviral activity against HSV2 infected in BALB/c mouse assessed as virus-induced mortality rate at […], po BID administered 24 hrs post infection; assay type: functional
Human alphaherpesvirus 2 [14] = test: Selectivity ratio of EC50 for 4'-thioIDU-resistant HSV2 infected in HFF to EC50 for HSV2 MS infected in HFF; assay type: functional
[15] = Selectivity index, ratio of CC50 for HFF to EC50 for HSV2 MS infected in HFF
Human betaherpesvirus 5 [16] = test: Antiviral activity against human cytomegalovirus VR4955 harboring UL54 T700A mutant gene infected in HFF after 8 to 10 days by plaque reduction assay; assay type: functional, organism-based; details: Human betaherpesvirus 5, VR4955; how it was run: as §2
Human alphaherpesvirus 2 [17] = test: Antiviral activity against HSV2 infected in BALB/c mouse assessed as virus-induced mortality rate at 30 mg/kg, po BID administered 72 hrs post infection; assay type: functional
Human alphaherpesvirus 2 [18] = test: Antiviral activity against HSV2 infected in BALB/c mouse assessed as virus-induced mortality rate at 30 mg/kg, po BID administered 24 hrs post infection; assay type: functional
Human gammaherpesvirus 8 = test: Antiviral activity against Human herpesvirus 8 infected in human BCBL1 cells assessed as inhibition of viral replication after 7 days; assay type: functional, organism-based; details: Human gammaherpesvirus 8, BCBL1, 168 h
How it was run: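 BCBL1 cells in RPMI 1640 with 10% FBS, compound diluted in triplicate wells with a top concentration of 100 μM. Lytic infection was induced with phorbol 12-myristate 13-acetate at 100 ng/ml final. After 7 days at 37°C in humidified CO2, viral DNA in total DNA was measured by TaqMan qPCR. EC50 was taken as 50% reduction of viral DNA.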

[19] = Selectivity index, ratio of CC50 for human BCBL1 cells to EC50 for Human herpesvirus 8 infected in human BCBL1 cells; assay type: toxicity, cell-based; details: read-out: Ratio CC50/EC50
Human gammaherpesvirus 4 = test: Antiviral activity against Epstein-Barr virus infected in human Akata cells after 72 hrs; assay type: functional, organism-based; details: human gammaherpesvirus 4, Akata
How it was run: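 Akata cells were kept in RPMI 1640 with 10% FBS. Compound ranged 100 to 0.032 μM. Latent cells were induced to lytic infection with 50 μg/ml goat anti-human IgG, and 4 × 10^4 cells were added per well. After 72 h, DNA was alkali/NaCl-denatured, blotted to nylon membrane, and viral DNA quantified by digoxigenin-probe hybridization with anti-hapten antibody detection.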

Human alphaherpesvirus 2 [20] = test: Antiviral activity against HSV2 infected in BALB/c mouse assessed mean time to virus-induced death at 10 mg/kg, po BID administered 72 hrs post infection; assay type: functional
Human alphaherpesvirus 2 [21] = test: Antiviral activity against HSV2 infected in BALB/c mouse assessed as virus-induced mortality rate at […], po BID administered 72 hrs post infection; assay type: functional
Human alphaherpesvirus 1 = test: Antiviral activity against HSV1 B-2006 harboring frameshift mutation at Q185 in TK infected in HFF after 3 days by plaque reduction assay; assay type: functional, organism-based; details: Human alphaherpesvirus 1, B-2006, 72 h; how it was run: as §1
[22] = Antiviral activity against Human herpesvirus 6 GS infected in human HSB2 cells assessed as inhibition of viral replication after 7 days; assay type: functional, cell-based, Human herpesvirus 6 (strain GS); details: Human betaherpesvirus 6A, HSB2, 168 h
How it was run: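 HSB-2 cells, 2 × 10^4 per well in RPMI 1640 with 10% FBS, received compound dilutions in triplicate wells. Cells were infected with HHV-6A strain GS and kept 7 days at 37°C. Total DNA was denatured and immobilized on nylon membrane. Viral DNA was then measured by digoxigenin-labeled probe hybridization and anti-hapten antibody detection with densitometric quantitation.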

SMILES: O=c1[nH]c(=O)n([C@H]2C[C@H](O)[C@@H](CO)S2)cc1I
- Ratio CC50/EC50 [1]: > 1250
- pEC50 (Human betaherpesvirus 5 [2]): 5.23
- selectivity ratio [3]: < 4.3
- Time (Human alphaherpesvirus 2 [4]): 9.8 days
- Activity (Human alphaherpesvirus 2 [5]): 67%
- pEC50 (Human alphaherpesvirus 2 [6]): 4.11
- pEC50 (Human alphaherpesvirus 2 [7]): 6.35
- pEC50 (Human betaherpesvirus 5 [8]): 5.19
- pEC50 (Human betaherpesvirus 5 [9]): 4.85
- Ratio CC50/EC50 [10]: 35
- Time (Human alphaherpesvirus 2 [11]): 11.7 days
- inhibition (Human alphaherpesvirus 2 [12]): Active
- Activity (Human alphaherpesvirus 2 [13]): 100%
- Ratio EC50 (Human alphaherpesvirus 2 [14]): 108
- Ratio CC50/EC50 [15]: > 140
- pEC50 (Human betaherpesvirus 5 [16]): 5.10
- Activity (Human alphaherpesvirus 2 [17]): 100%
- Activity (Human alphaherpesvirus 2 [18]): 100%
- pEC50 (Human gammaherpesvirus 8): < 5.40
- selectivity ratio [19]: < 3.6
- pEC50 (Human gammaherpesvirus 4): < 6.80
- Time (Human alphaherpesvirus 2 [20]): 10.7 days
- Activity (Human alphaherpesvirus 2 [21]): 100%
- pEC50 (Human alphaherpesvirus 1): < 3.35
- pEC50 [22]: < 4.00

— ChEMBL document CHEMBL1649277, “Inhibition of herpesvirus replication by 5-substituted 4'-thiopyrimidine nucleosides” (Antimicrob Agents Chemother, 2009)
